Assay results reported in the RNAGym collection of RNA variant scans (doi:10.1126/science.aae0568).
Variants at the floor of the assay were thinned out.

B1: tRNA (parent)
chain: GUUCCGUUGGCGUAAUGGUAACGCGUCUCCCUCCUAAGGAGAAGACUGCGGGUUCGAGUCCCGUACGGAACG

Variants of: B1
Test: yeast fitness relative to wild type (ratio to wild type); higher = fitter; tRNA-Arg(CCU), competitive growth, 37 C, YPD
Outline: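 Genotype frequency changes were the basis for Darwinian fitness relative to wild type. The frequencies came from 100-nucleotide paired-end sequencing of gene amplicons from the start population and each end population of pooled yeast strains with tRNA-Arg(CCU) gene variants at the native locus. Competition ran in YPD at 37°C for 24 hours in six replicates, genotypes needed ≥ 100 starting reads, and estimates < 0.5 were set to 0.5.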

Variant	yeast fitness
GUUCCGCUGGCGGAAUGGUAACGCGUCUCUCUCCUAAGGAGAAGACUGCGGGUUCGAGUCCCGUUCGGAACG	0.619
GUUCCGCUGGCGUAAAGGUAACGCGUCUCCCUCCUAAGGAGAAGACUGCGGGUUCGAGUCCCGUACGGAACG	0.812
GUUCCGCUGGCGUAAAGGUAACGGGUCUCCCUCCUAAGGACAAGACUGCGGGUUCGAGUCCCGUACGGAACG	≤ 0.5
GUUCCGCUGGCGUAAAGGUAACGCGUCUCCUUCCUAAGGAGACGACUGCGGGUUCGAGUCCCGUACGGAACG	0.722
GUUCCGCUGGCGUAAAGGUAACGCGUCUCCCUCCUAAGGACAAGACUGCGGGUCCGAGUCCCGUAUGGAACG	≤ 0.5
GUUCCGCUGGCGUAACGGUAACGCGUCUUCCUCCUAAGGAGAAGACUGCGGGUUCGAGUCCCGUACGGAACG	≤ 0.5
GUUCCGCUGGCGUAAGGGUGACGCGCCUCCCUCCUAAGGAGAAGACUGGGGGUUCGAGUCCCGUACGGAACG	≤ 0.5
GUUCCGCUGGCGUAAGAGUAACGCGUCUCCCUCCUAAGGAGAAGACUGUGGGUUCGAGUCCAGUACGGAACG	0.506
GUUCCGCUGGCGUAAGAGUAACGCGUCUCCCUCCUAAGGAGAAGACUGUGGGUUCGAGCCCAGUACGGAACG	≤ 0.5
GUUCCGCUGGCGUAAGGGUAACGCGUCACCCUCCUAAGGAGAAGACUGCGGGUUCGAGUCCCGUACGGAACG	≤ 0.5
GUUCCGCUGGCGUAAUGGAAACGCGUCUACCUCCUAAGGAGAAGACUGCGGGUUCGAGUCCCGUACGGAACG	≤ 0.5
GUUCCGCUGGCGUAAUGGAAACGCGUCUCCUUCCUAAGGAGAAGACUGUGGGUUCGAGUCCCGUACGGAACG	0.678
GUUCCGCUGGCGUAAUGGCAACGCGUCUCCCUCUUAAGGAGAAGACUGCGGAUUCGAGACCCGUACGGAACG	0.678
GUUCCGCUGGCGUAAUGGUAACGCGACUCCCUCCUAAGGAGAAGACUGCGGGUCCGAGUCCCGUACGGAACG	≤ 0.5
GUUCCGCUGGCGUAAUGGUAACGCGCCUCCCUCCUGAGGAGGAGACUCCGGGUUCGAGUCCCGUCCGGAACG	≤ 0.5
GUUCCGCUGGCGUAAUGGUAACGCGCCUCCGUCCCAAGGAGAAGAAUGCGGGUUCGAGUCCCGUAAGGAACG	≤ 0.5
GUUCCGCUGGCGUAAUGGUAACGCGCCUCCCUCCUAAGGACAAGAAUGCGGGUUCGAGUCCCGUACGGAACG	≤ 0.5
GUUCCGCUGGCGUAAUGGUAACGCGCCUCCCUCCUAAGGAGAAGACUGCGGGAUCGAGUCCCGUACGGAACG	≤ 0.5
GUUCCGCUGGCGUAAUGGUAACGCGGCUCCCUCCUCAGGAGAAGACUGCCGGUUCGAGUCCCGUACGGAACG	0.781

Variant	yeast fitness
GUUCCGCUGGCGUAAUGGUAACGCGGCUCCCUCCUAAGGAGAAGACUGCGGGUUCGUGUCCCGUAUGGAACG	≤ 0.5
GUUCCGCUGGCGUAAUGGUAACGCGUCACCCUCCUAAGGAGAAGACUGCGGGUUCGAGUCCCGUACGGAACG	0.845
GUUCCGCUGGCGUAAUGGUAACGCGUCACCCUCUUAAGGAGAAGACUGCGGGUUCGAGUCUCGUACGGAACG	≤ 0.5
GUUCCGCUGGCGUAAUGGUAACGCGUCACCCUCCUAAGGAGAAGACUCCGGGUUCGAGUCCCGUACGGUUCG	≤ 0.5
GUUCCGCUGGCGUAAUGGUAACGCGUCACCCUCCUAAGGAGAAGACUGCGGGUUCGAGUCCCGUACAGAACG	0.528
GUUCCGCUGGCGUAAUGGUAACGCGUCCCCCUCCUAAGGAGAAGACUGCGGGUUCGAGUCCCGUACGGAACG	0.879
GUUCCGCUGGCGUAAUGGUAACGCGUCUCCCACCUAAGGAGAAGACUGCGGGAUCGAGUCCCGUACGGAACG	0.576
GUUCCGCUGGCGUAAUGGUAACGCGUCUCCCCCCUAAGGAGAAGACUGCGGGUUCGAGUCCCGUACGGAACG	0.776
GUUCCGCUGGCGUAAUGGUAACGCGUCUCCCCCCUAAGGAGAAGACUGCGGGUUCGAAUCCCGUACGGACCG	≤ 0.5
GUUCCGCUGGCGUAAUGGUAACGCGUCUCCCCCCUAAGGAGAAGACUGCGGGCUCGAGUCCCGUACGGAACG	0.536
GUUCCGCUGGCGUAAUGGUAACGCGUCUCCCGCCUAAGGAGAAGACUGUGGGUUCGAGUCCCGUACGGAACG	≤ 0.5
GUUCCGCUGGCGUAAUGGUAACGCGUCUCCCUCCCAAGGAGAAGACUGCGGAUUCGAGUCCCGUACGGAACG	≤ 0.5
GUUCCGCUGGCGUAAUGGUAACGCGUCUCCCUCCUAAGGAGAAGACCGCGGGUUCGAGUCCCGUACGGAACG	0.895
GUUCCGCUGGCGUAAUGGUAACGCGUCUCCCUCCUAAGGAGAAGACCGCGGGUUCGAGUCCGGUACGGAACG	≤ 0.5
GUUCCGCUGGCGUAAUGGUAACGCGUCUCCCUCCUAAGGAGAAGACCGCGGGUUCGAGUCCCGGACGCAACG	≤ 0.5
GUUCCGCUGGCGUAAUGGUAACGCGUCUCCCUCCUAAGGAGAAGACGGCGGGUUCGAGUCCCGUACGUAACG	≤ 0.5
GUUCCGCUGGCGUAAUGGUAACGCGUCUCCCUCCUAAGGAGAAGACGGCGGGUUCGAGACCCGUAAGGACCG	≤ 0.5
GUUCCGCUGGCGUAAUGGUAACGCGUCUCCCUCCUAAGGAGAAGACUGCGGGAUCGAGUCCCGUACGGAACG	0.655
GUUCCGCUGGCGUAAUGGUAACGCGUCUCCCUCCUAAGGAGAAGACUGCGGGUCCGAGUCCCGUACGGAACG	0.821
